Assay results published in ChEMBL document CHEMBL1151856, “Novel, potent, and radio-iodinatable somatostatin receptor 1 (sst1) selective analogues” (J Med Chem, 2009).
Active and inactive are the calls of the source. The calls are words filed in the database; no cut-off is given here. Positions of bridges follow the written chain, without caps; N, C: chain ends. Non-standard residues stand in square brackets, D forms with d. Residues, ends and D or L forms follow the SMILES beside them. Phe(4-CH2NHiPr) = CC(C)NCc1ccc(C[C@H](N)C(=O)O)cc1

How the values were obtained:
[1] = target: T1, Somatostatin receptor type 1 (Homo sapiens, UniProt P30872); test: Agonist activity at human sst1 receptor expressed in Chinese hamster CCL39 cells by luciferase reporter gene assay relative to somatostatin-14; type: functional, cell-based
[2] = target: Somatostatin receptor type 2 (Homo sapiens, UniProt P30874); test: Displacement of [125I]LTT-SRIF-28 from human sst2 receptor by autoradiography
Procedure, shortened: (§1)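 Competition autoradiography on 20-μm cryostat sections of membrane pellets from cells expressing each cloned receptor. Buffer was 170 mM Tris-HCl pH 8.2 with 1% BSA, bacitracin and 10 mM MgCl2. Cold washes, 1-week film exposure, image quantification against isotope standards, IC50 derived.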

[3] = target: Somatostatin receptor type 4 (Homo sapiens, UniProt P31391); test: Displacement of [125I]LTT-SRIF-28 from human sst4 receptor by autoradiography
[4] = target: Somatostatin receptor type 3 (Homo sapiens, UniProt P32745); test: Displacement of [125I]LTT-SRIF-28 from human sst3 receptor by autoradiography; procedure, shortened: as §1
[5] = target: Somatostatin receptor type 5 (Homo sapiens, UniProt P35346); test: Displacement of [125I]LTT-SRIF-28 from human sst5 receptor by autoradiography; procedure, shortened: as §1
[6] = target: T1, Somatostatin receptor type 1; test: Displacement of [125I]LTT-SRIF-28 from human sst1 receptor by autoradiography; procedure, shortened: as §1

T1 sequence (P30872 whole entry): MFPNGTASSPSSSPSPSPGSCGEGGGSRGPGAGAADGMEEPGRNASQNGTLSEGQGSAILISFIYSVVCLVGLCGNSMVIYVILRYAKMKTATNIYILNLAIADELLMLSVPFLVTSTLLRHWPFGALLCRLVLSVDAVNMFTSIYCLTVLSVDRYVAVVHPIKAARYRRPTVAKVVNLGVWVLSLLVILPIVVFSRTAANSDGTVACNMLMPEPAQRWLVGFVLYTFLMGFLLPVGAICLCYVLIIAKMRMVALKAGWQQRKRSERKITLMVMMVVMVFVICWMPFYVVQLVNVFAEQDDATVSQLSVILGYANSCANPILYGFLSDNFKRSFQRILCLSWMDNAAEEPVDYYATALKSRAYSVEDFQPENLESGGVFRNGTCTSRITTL
Somatostatin receptor type 2, sequence (P30874 whole entry): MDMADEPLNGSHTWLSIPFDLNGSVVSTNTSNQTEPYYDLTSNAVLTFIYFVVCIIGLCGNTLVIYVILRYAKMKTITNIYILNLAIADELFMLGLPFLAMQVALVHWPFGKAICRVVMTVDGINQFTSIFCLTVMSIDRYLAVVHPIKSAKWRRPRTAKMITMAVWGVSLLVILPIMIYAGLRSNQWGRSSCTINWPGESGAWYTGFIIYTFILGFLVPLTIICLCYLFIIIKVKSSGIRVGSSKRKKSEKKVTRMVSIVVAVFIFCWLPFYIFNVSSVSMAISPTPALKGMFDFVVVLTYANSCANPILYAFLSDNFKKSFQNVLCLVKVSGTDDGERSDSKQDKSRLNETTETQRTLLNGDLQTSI
Somatostatin receptor type 5, sequence (P35346 whole entry): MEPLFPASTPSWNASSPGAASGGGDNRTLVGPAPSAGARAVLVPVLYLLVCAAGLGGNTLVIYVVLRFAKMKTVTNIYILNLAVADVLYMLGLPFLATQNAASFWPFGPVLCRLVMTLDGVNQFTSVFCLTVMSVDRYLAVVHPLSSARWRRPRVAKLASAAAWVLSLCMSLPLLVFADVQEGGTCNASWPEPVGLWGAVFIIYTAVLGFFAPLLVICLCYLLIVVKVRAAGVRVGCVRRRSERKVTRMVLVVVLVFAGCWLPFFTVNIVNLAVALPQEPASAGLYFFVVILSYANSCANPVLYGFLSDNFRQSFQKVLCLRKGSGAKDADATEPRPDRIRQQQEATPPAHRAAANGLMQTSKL
Somatostatin receptor type 4, sequence (P31391 whole entry): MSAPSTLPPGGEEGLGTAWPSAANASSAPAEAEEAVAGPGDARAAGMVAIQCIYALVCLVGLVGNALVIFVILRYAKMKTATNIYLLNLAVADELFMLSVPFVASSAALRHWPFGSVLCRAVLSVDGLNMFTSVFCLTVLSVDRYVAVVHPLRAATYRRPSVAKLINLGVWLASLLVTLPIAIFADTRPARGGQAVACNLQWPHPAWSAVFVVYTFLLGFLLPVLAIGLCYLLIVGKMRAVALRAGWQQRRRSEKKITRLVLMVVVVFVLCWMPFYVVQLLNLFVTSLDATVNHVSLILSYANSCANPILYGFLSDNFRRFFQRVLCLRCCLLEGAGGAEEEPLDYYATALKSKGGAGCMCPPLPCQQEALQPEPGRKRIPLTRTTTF
Somatostatin receptor type 3, sequence (P32745 whole entry): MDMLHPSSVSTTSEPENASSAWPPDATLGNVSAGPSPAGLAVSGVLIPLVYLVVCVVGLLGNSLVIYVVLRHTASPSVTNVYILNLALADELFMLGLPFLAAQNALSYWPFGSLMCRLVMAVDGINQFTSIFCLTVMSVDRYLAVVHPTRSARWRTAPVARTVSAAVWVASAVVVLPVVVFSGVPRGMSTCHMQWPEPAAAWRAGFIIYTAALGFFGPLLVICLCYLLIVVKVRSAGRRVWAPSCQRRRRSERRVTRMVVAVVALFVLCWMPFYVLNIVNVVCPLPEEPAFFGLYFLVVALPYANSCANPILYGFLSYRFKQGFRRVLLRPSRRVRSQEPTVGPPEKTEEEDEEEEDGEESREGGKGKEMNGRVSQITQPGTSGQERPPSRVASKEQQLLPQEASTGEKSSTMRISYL

Activity [1]	IC50 [2] [nM]	IC50 [3] [nM]	IC50 [4] [nM]	IC50 [5] [nM]	IC50 [6] [nM]	EC50 [1] [nM]	Compound
Active	> 1000	> 1000	> 1000				CC(C)NCc1ccc(C[C@@H]2NC(=O)[C@@H](Cc3c[nH]c4ccccc34)NC(=O)[C@H](Cc3ccccc3)NC(=O)[C@H](Cc3ccccc3)NC(=O)[C@H](CCCCN)NC(=O)[C@@H](NC(=O)[C@@H](N)Cc3ccc(O)cc3)CSSC[C@@H](C(=O)O)NC(=O)[C@H](CO)NC(=O)[C@H]([C@@H](C)O)NC(=O)[C@H](Cc3ccccc3)NC(=O)[C@H]([C@@H](C)O)NC2=O)cc1 (H-YCKFF[dW][Phe(4-CH2NHiPr)]TFTSC-OH; disulfide 2-12)
	> 1000	> 1000	> 1000	> 1000	530		CC(C)NCc1ccc(C[C@@H]2NC(=O)[C@H](N(C)C(=O)c3ccc4ccccc4c3)NC(=O)[C@H](Cc3ccccc3)NC(=O)[C@@H](N)CSSC[C@@H](C(N)=O)NC(=O)[C@H](Cc3ccc(O)cc3)NC2=O)cc1
Active	> 1000		252	> 1000	4.7		CC(C)NCc1ccc(C[C@@H]2NC(=O)[C@@H](N(C)C(=O)c3ccc4ccccc4c3)NC(=O)[C@H](Cc3ccccc3)NC(=O)[C@@H](N)CSSC[C@@H](C(N)=O)NC(=O)[C@H](Cc3ccc(O)cc3)NC2=O)cc1
	> 1000		253	> 1000	37		CC(C)NCc1ccc(C[C@@H]2NC(=O)[C@H](N(C)C(=O)c3ccc4ccccc4c3)NC(=O)[C@H](Cc3ccccc3)NC(=O)[C@@H](N)CSSC[C@@H](C(=O)N[C@H](C(N)=O)[C@@H](C)O)NC(=O)[C@H](Cc3ccccc3)NC2=O)cc1
	> 1000	> 1000	> 1000	> 1000			CC(C)NCc1ccc(C[C@@H]2NC(=O)[C@H](N(C)C(=O)c3ccc4ccccc4c3)NC(=O)[C@H](Cc3ccccc3)NC(=O)[C@@H](NC(=O)[C@H](N)Cc3ccc(O)cc3)CSSC[C@@H](C(=O)N[C@H](C(N)=O)[C@@H](C)O)NC(=O)[C@H](Cc3ccccc3)NC2=O)cc1
					> 1000		C[C@@H](O)[C@H](NC(=O)[C@@H]1CSSC[C@H](NC(=O)[C@H](N)Cc2ccccc2)C(=O)N[C@@H](Cc2ccccc2)C(=O)N[C@H](Cc2c[nH]c3ccccc23)C(=O)N[C@@H](CCCCN)C(=O)N[C@@H]([C@@H](C)O)C(=O)N1)C(N)=O
	> 1000	> 1000	150	> 1000	31		CC(C)NCc1ccc(C[C@@H]2NC(=O)[C@@H](Cc3c[nH]c4ccccc34)NC(=O)[C@H](Cc3ccccc3)NC(=O)[C@H](Cc3ccccc3)NC(=O)[C@H](CCCCN)NC(=O)[C@@H](N)CSSC[C@@H](C(=O)O)NC(=O)[C@H](CO)NC(=O)[C@H]([C@@H](C)O)NC(=O)[C@H](Cc3ccccc3)NC(=O)[C@H]([C@@H](C)O)NC2=O)cc1 (H-CKFF[dW][Phe(4-CH2NHiPr)]TFTSC-OH; disulfide 1-11)
	> 1000		72	> 1000	14		CC(C)NCc1ccc(C[C@@H]2NC(=O)[C@@H](Cc3c[nH]c4ccccc34)NC(=O)[C@H](Cc3ccccc3)NC(=O)[C@@H](NC(=O)[C@H](N)Cc3ccccc3)CSSC[C@@H](C(=O)N[C@H](C(N)=O)[C@@H](C)O)NC(=O)[C@H](Cc3ccccc3)NC2=O)cc1 (H-[dF]CF[dW][Phe(4-CH2NHiPr)]FCT-NH2; disulfide 2-7)
	> 1000		> 1000	> 1000	108		CC(C)NCc1ccc(C[C@@H]2NC(=O)[C@@H](Cc3c[nH]c4ccccc34)NC(=O)[C@H](Cc3ccccc3)NC(=O)[C@@H](N)CSSC[C@@H](C(=O)N[C@H](C(N)=O)[C@@H](C)O)NC(=O)[C@H](Cc3ccccc3)NC2=O)cc1 (H-CF[dW][Phe(4-CH2NHiPr)]FCT-NH2; disulfide 1-6)
Active							CC(C)NCc1ccc(C[C@@H]2NC(=O)[C@@H](N(C)C(=O)c3ccc4ccccc4c3)NC(=O)[C@H](Cc3ccccc3)NC(=O)[C@H](N)CSSC[C@@H](C(=O)N[C@@H](Cc3ccc4ccccc4c3)C(N)=O)NC(=O)[C@H](Cc3ccccc3)NC2=O)cc1 (single isomer, unassigned)
Active	> 1000	95	681	> 1000	1	3.9	CC(C)NCc1ccc(C[C@@H]2NC(=O)[C@@H](N(C)C(=O)c3ccc4ccccc4c3)NC(=O)[C@H](Cc3ccccc3)NC(=O)[C@@H](N)CSSC[C@@H](C(=O)N[C@H](C(N)=O)[C@@H](C)O)NC(=O)[C@H](Cc3ccccc3)NC2=O)cc1
Active	> 1000	270	410	> 1000	8.2		CC(C)NCc1ccc(C[C@@H]2NC(=O)[C@@H](N(C)C(=O)c3ccc4ccccc4c3)NC(=O)[C@H](Cc3ccccc3)NC(=O)[C@H](NC(=O)[C@@H](N)Cc3ccc(O)cc3)CSSC[C@@H](C(=O)N[C@@H](Cc3ccc4ccccc4c3)C(N)=O)NC(=O)[C@H](Cc3ccccc3)NC2=O)cc1
	> 1000	932	789	> 1000	189		CC(C)NCc1ccc(C[C@@H]2NC(=O)[C@@H](Cc3c[nH]c4ccccc34)NC(=O)[C@H](Cc3ccccc3)NC(=O)[C@H](Cc3ccccc3)NC(=O)[C@H](CCCCN)NC(=O)[C@@H](N)CSSC[C@@H](C(=O)O)NC(=O)[C@H](Cc3ccccc3)NC(=O)[C@H]([C@@H](C)O)NC2=O)cc1 (H-CKFF[dW][Phe(4-CH2NHiPr)]TFC-OH; disulfide 1-9)
	> 1000	27	158	> 1000			CC(C)NCc1ccc(C[C@@H]2NC(=O)[C@@H](N(C)C(=O)c3ccc4ccccc4c3)NC(=O)[C@H](Cc3ccccc3)NC(=O)[C@@H](NC(=O)[C@H](N)Cc3ccc(O)cc3)CSSC[C@@H](C(=O)N[C@H](C(N)=O)[C@@H](C)O)NC(=O)[C@H](Cc3ccccc3)NC2=O)cc1
	> 1000	> 1000	> 1000	> 1000	> 1000		CC(C)NCc1ccc(C[C@@H]2NC(=O)[C@@H](Cc3c[nH]c4ccccc34)NC(=O)[C@H](Cc3ccccc3)NC(=O)[C@H](Cc3ccccc3)NC(=O)[C@@H](N)CSSC[C@@H](C(=O)O)NC(=O)[C@H](Cc3ccccc3)NC(=O)[C@H]([C@@H](C)O)NC2=O)cc1 (H-CFF[dW][Phe(4-CH2NHiPr)]TFC-OH; disulfide 1-8)
	> 1000	> 1000	60	> 1000	150		CC(C)NCc1ccc(C[C@@H]2NC(=O)[C@@H](Cc3c[nH]c4ccccc34)NC(=O)[C@H](Cc3ccccc3)NC(=O)[C@@H](NC(=O)[C@@H](N)Cc3ccc(O)cc3)CSSC[C@@H](C(=O)N[C@H](C(N)=O)[C@@H](C)O)NC(=O)[C@H](Cc3ccccc3)NC(=O)[C@H]([C@@H](C)O)NC2=O)cc1 (H-YCF[dW][Phe(4-CH2NHiPr)]TFCT-NH2; disulfide 2-8)
					3.6		CC(C)NCc1ccc(C[C@@H]2NC(=O)[C@@H](Cc3c[nH]c4ccccc34)NC(=O)[C@H](Cc3ccccc3)NC(=O)[C@H](Cc3ccccc3)NC(=O)[C@H](CCCCN)NC(=O)[C@@H](N)CSSC[C@@H](C(=O)O)NC(=O)[C@H](CO)NC(=O)[C@H]([C@@H](C)O)NC(=O)[C@H](Cc3ccc(O)c([125I])c3)NC(=O)[C@H]([C@@H](C)O)NC2=O)cc1
	> 1000	> 1000	463	> 1000	189		CC(C)NCc1ccc(C[C@@H]2NC(=O)[C@H](N(C)C(=O)c3ccc4ccccc4c3)NC(=O)[C@H](Cc3ccccc3)NC(=O)[C@H](NC(=O)[C@@H](N)Cc3ccc(O)cc3)CSSC[C@@H](C(=O)N[C@@H](Cc3ccc4ccccc4c3)C(N)=O)NC(=O)[C@H](Cc3ccccc3)NC2=O)cc1
	> 1000	562	> 1000	> 1000	3.3		CC(C)NCc1ccc(C[C@@H]2NC(=O)[C@@H](N(C)C(=O)c3ccc4ccccc4c3)NC(=O)[C@H](Cc3ccccc3)NC(=O)[C@H](Cc3ccccc3)NC(=O)[C@H](CCCCN)NC(=O)[C@@H](N)CSSC[C@@H](C(=O)O)NC(=O)[C@H](CO)NC(=O)[C@H]([C@@H](C)O)NC(=O)[C@H](Cc3ccc(O)cc3)NC(=O)[C@H]([C@@H](C)O)NC2=O)cc1
